# Activity calls are given as the source filed them. The rule behind the calls is not given here.
# How the values were obtained:
# [1] = target: Transient receptor potential cation channel subfamily M member 8 (Rattus norvegicus, UniProt Q8R455); experiment: Antagonist activity at rat TRPM8 expressed in CHO cells assessed as inhibition of icilin-induced Ca2+ influx incubated 2.5 mins prior icilin induction by flash luminometry; format: functional, cell-based
# In short: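 CHO cells stably expressing rat TRPM8 under a tetracycline-inducible T-REx system, co-transfected with aequorin. Seeded 24 h before assay; expression induced with 0.5 μg/mL tetracycline. Luminescence was read on a CCD-camera luminometer.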
# [2] = Intrinsic clearance in CD1 rat liver microsomes at 1 uM after 30 mins; format: ADME, Microsome; settings: read-out: CLH
# [3] = test system: Plasma; experiment: Plasma concentration in Sprague-Dawley rat at 30 mg/kg, po; format: ADME, organism-based; set-up: dose 30 mg/kg, route oral; settings: in vivo
# In short: (§1)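 Male Sprague–Dawley rats (n = 8 per group) dosed po in 5% Tween 80/Oraplus 90 min before icilin challenge in the wet-dog-shake study. Plasma collected 2 h after oral dosing.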
# [4] = Volume of distribution at steady state in Sprague-Dawley rat at 2 mg/kg, iv by LC-MS/MS analysis; format: ADME, organism-based; set-up: dose 2 mg/kg, route intravenous; settings: in vivo, read-out: Vdss
# In short: (§2)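 Fed male Sprague–Dawley rats, n = 3, given 2 mg/kg iv in DMSO. Measured by LC/MS/MS; noncompartmental analysis; mean(SD).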
# [5] = Cmax in Sprague-Dawley rat at 10 mg/kg, po by LC-MS/MS analysis; format: ADME, organism-based; set-up: dose 10 mg/kg, route oral; settings: in vivo
# In short: (§3)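 Fasted male Sprague–Dawley rats, n = 3, given 10 mg/kg by oral gavage as a suspension in 5% Tween 80/Oraplus. Plasma taken predose and at 0.25, 0.5, 1, 2, 4, 6, 8, 12 and 16 h. Measured by LC/MS/MS; noncompartmental analysis; mean(SD).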
# [6] = AUC (infinity) in Sprague-Dawley rat at 2 mg/kg, iv by LC-MS/MS analysis; format: ADME, organism-based; set-up: time infinity, dose 2 mg/kg, route intravenous; settings: plasma; in short: as §2
# [7] = AUC (infinity) in Sprague-Dawley rat at 10 mg/kg, po by LC-MS/MS analysis; format: ADME, organism-based; set-up: time infinity, dose 10 mg/kg, route oral; settings: plasma; in short: as §3
# [8] = test system: Rattus norvegicus; experiment: Antinociceptive activity in po dosed Sprague-Dawley rat assessed as inhibition of icilin-induced wet-dog shakes administered 90 mins prior icilin challenge measured for 30 mins; format: functional, organism-based
# In short: (§4)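 Male Sprague–Dawley rats (220–300 g, n = 5–13/treatment) were habituated 30 min to the room, then 20 min to an observation cylinder, kept out of sight of other rats. Compound or vehicle (5% Tween 80/Oraplus) given po 90 min before icilin (0.5 mg/kg ip in 100% PEG 400). Wet-dog shakes counted for 30 min afterwards.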
# [9] = test system: Rattus norvegicus; experiment: Antinociceptive activity in Sprague-Dawley rat assessed as inhibition of icilin-induced wet-dog shakes at 3 mg/kg, po administered 90 mins prior icilin challenge measured for 30 mins; format: functional; in short: as §4
# [10] = Oral bioavailability in Sprague-Dawley rat at 10 mg/kg by LC-MS/MS analysis; format: ADME, organism-based; settings: in vivo; in short: as §3
# [11] = test system: Rattus norvegicus; experiment: Antinociceptive activity in Sprague-Dawley rat assessed as inhibition of icilin-induced wet-dog shakes at 30 mg/kg, po administered 90 mins prior icilin challenge measured for 30 mins; format: functional; in short: as §4
# [12] = test system: Rattus norvegicus; experiment: Antinociceptive activity in Sprague-Dawley rat assessed as inhibition of icilin-induced wet-dog shakes at 100 mg/kg, po administered 90 mins prior icilin challenge measured for 30 mins; format: functional, organism-based; set-up: dose 100 mg/kg; in short: as §4
# [13] = test system: Plasma; experiment: Plasma concentration in Sprague-Dawley rat at 100 mg/kg, po; format: ADME, organism-based; set-up: dose 100 mg/kg, route oral; settings: in vivo; in short: as §1
# Chain of Transient receptor potential cation channel subfamily M member 8 (Q8R455 whole entry): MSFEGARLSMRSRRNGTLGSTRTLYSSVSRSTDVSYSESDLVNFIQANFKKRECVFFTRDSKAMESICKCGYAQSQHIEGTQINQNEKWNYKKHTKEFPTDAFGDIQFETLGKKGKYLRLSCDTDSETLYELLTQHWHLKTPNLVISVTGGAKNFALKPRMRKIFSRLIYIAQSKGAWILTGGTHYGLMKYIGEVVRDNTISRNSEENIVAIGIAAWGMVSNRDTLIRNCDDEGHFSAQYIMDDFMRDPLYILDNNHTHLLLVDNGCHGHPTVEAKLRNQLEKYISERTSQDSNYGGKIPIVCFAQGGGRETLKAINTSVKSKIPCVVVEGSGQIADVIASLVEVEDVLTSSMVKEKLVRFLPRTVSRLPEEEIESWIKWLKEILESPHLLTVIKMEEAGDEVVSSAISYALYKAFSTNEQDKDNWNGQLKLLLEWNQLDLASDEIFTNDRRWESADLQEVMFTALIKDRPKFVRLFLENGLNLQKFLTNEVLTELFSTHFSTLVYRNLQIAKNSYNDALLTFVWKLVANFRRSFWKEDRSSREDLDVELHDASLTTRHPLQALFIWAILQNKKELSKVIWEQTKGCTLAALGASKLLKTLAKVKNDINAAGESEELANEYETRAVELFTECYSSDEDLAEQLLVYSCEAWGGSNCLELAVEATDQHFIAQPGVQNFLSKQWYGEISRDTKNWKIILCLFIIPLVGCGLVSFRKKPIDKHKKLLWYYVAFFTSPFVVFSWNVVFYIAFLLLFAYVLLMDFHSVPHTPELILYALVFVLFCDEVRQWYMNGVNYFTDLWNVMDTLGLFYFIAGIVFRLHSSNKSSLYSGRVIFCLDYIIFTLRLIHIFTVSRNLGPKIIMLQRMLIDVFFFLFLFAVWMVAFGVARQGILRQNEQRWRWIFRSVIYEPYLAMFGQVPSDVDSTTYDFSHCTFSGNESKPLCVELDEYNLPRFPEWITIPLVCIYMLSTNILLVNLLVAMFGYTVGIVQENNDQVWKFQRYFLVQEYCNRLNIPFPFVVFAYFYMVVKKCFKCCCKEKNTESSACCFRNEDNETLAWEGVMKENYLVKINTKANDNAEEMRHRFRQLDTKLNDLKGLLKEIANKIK
IC50 [1],microsomal CLint at 1 µM [2],SMILES,also measured
190 nM,34 µL/min/mg,O=C(Nc1ccc(F)cc1)N1CCc2ccc(F)cc2C1c1ccc(C(F)(F)F)cc1 (centres undefined),–
1840 nM,> 399 µL/min/mg,O=C(Nc1ccccc1)N1CCc2sccc2C1c1ccc(F)cc1 (centres undefined),–
> 20000 nM,< 14 µL/min/mg,CC(C)N1CCc2sccc2C1c1ccc(C(F)(F)F)cc1 (centres undefined),–
180 nM,123 µL/min/mg,O=C(Nc1ccc(F)cc1)N1CCn2cccc2C1c1ccc(C(F)(F)F)cc1 (centres undefined),–
93 nM,110 µL/min/mg,O=C(Nc1ccc(F)cc1)N1CCc2scnc2C1c1ccc(C(F)(F)F)cc1 (centres undefined),–
780 nM,278 µL/min/mg,O=C(Nc1cccc(F)c1)N1CCc2sccc2C1c1ccc(C(F)(F)F)cc1 (centres undefined),–
550 nM,> 399 µL/min/mg,CC(C)NC(=O)N1CCc2sccc2C1c1ccc(C(F)(F)F)cc1 (centres undefined),–
1390 nM,> 399 µL/min/mg,CCCC1c2ccsc2CCN1C(=O)Nc1ccc(Cl)cc1 (centres undefined),–
290 nM,211 µL/min/mg,O=C(Nc1ccccc1)N1CCc2sccc2C1c1ccc(C(F)(F)F)cc1 (centres undefined),–
260 nM,109 µL/min/mg,O=C(Nc1ccc(F)cc1)N1CCc2occc2C1c1ccc(C(F)(F)F)cc1 (centres undefined),–
510 nM,> 399 µL/min/mg,O=C(c1ccccc1F)N1CCc2sccc2C1c1ccc(C(F)(F)F)cc1 (centres undefined),–
> 20000 nM,> 399 µL/min/mg,FC(F)(F)c1ccc(C2NCCc3sccc32)cc1 (centres undefined),–
2270 nM,> 399 µL/min/mg,O=C(Nc1ccccc1)N1CCc2sccc2C1c1ccccc1F (centres undefined),–
293 nM,> 399 µL/min/mg,CCCC1c2ccsc2CCN1C(=O)Nc1ccccc1 (centres undefined),–
1320 nM,> 399 µL/min/mg,O=C(Nc1ccccc1)N1CCc2sccc2C1c1cccc(F)c1 (centres undefined),–
1210 nM,> 399 µL/min/mg,O=C(NC1CC1)N1CCc2sccc2C1c1ccc(C(F)(F)F)cc1 (centres undefined),–
> 20000 nM,146 µL/min/mg,O=C(Nc1ccc(F)cc1)N1CCCc2ccccc2C1c1ccc(C(F)(F)F)cc1 (centres undefined),–
150 nM,206 µL/min/mg,O=C(Nc1ccc(F)cc1)N1CCc2ccsc2C1c1ccc(C(F)(F)F)cc1 (centres undefined),–
2660 nM,285 µL/min/mg,O=C(Nc1ccc(F)cc1)N1CCCCC1c1ccc(C(F)(F)F)cc1 (centres undefined),–
1830 nM,> 399 µL/min/mg,O=C(Nc1ccccc1)N1CCc2sccc2C1c1cccc(C(F)(F)F)c1 (centres undefined),–
890 nM,> 399 µL/min/mg,O=C(Cc1ccc(F)cc1)N1CCc2sccc2C1c1ccc(C(F)(F)F)cc1 (centres undefined),–
–,–,O=C(Nc1ccc(F)cc1)N1CCc2ccccc2[C@H]1c1ccc(C(F)(F)F)cc1,Cp [3]: 460 ng/mL; Vd [4]: 15.3 L/kg; Cmax [5]: 265 ng/mL; AUC(0-inf) [6]: 763 ng·h/mL; AUC(0-inf) [7]: 1750 ng·h/mL; EC50 [8]: 0.209 µg/mL; inhibition [8]: Dose-dependent effect; inhibition in vivo at 3 mg/kg [9]: 30%; bioavailability [10]: 57%; inhibition in vivo at 30 mg/kg [11]: > 80%
790 nM,43 µL/min/mg,O=C(Nc1ccc(F)cc1)N1CCc2cccc(F)c2C1c1ccc(C(F)(F)F)cc1 (centres undefined),–
5570 nM,> 399 µL/min/mg,O=C(Nc1ccccc1)N1CCc2sccc2C1C1CC1 (centres undefined),–

IC50 [1],microsomal CLint at 1 µM [2],SMILES,also measured
> 20000 nM,180 µL/min/mg,O=C(Nc1ccccc1)N1CCc2sccc2C1,–
560 nM,> 399 µL/min/mg,O=C(Nc1ccccc1)N1CCc2sccc2C1c1ccc(Cl)cc1 (centres undefined),–
140 nM,> 399 µL/min/mg,O=C(Nc1ccccc1)N1CCc2sccc2C1c1ccccc1Cl (centres undefined),–
2890 nM,> 399 µL/min/mg,O=C(Nc1ccccc1)N1CCc2sccc2C1c1cccc(Cl)c1 (centres undefined),–
6800 nM,–,CC1c2ccsc2CCN1C(=O)Nc1ccccc1 (centres undefined),–
1260 nM,> 399 µL/min/mg,CC(C)C(=O)N1CCc2sccc2C1c1ccc(C(F)(F)F)cc1 (centres undefined),–
> 20000 nM,–,CC(C)CN1CCc2sccc2C1c1ccc(C(F)(F)F)cc1 (centres undefined),–
1630 nM,162 µL/min/mg,O=C(Nc1ccc(Cl)cc1)N1CCc2sccc2C1c1ccc(C(F)(F)F)cc1 (centres undefined),–
340 nM,178 µL/min/mg,O=C(Nc1ccc(F)cc1)N1CCc2sccc2C1c1ccc(C(F)(F)F)cc1 (centres undefined),–
600 nM,342 µL/min/mg,O=C(Nc1ccccc1F)N1CCc2sccc2C1c1ccc(C(F)(F)F)cc1 (centres undefined),–
340 nM,64 µL/min/mg,O=C(Nc1ccc(F)cc1)N1Cc2ccccc2C1c1ccc(C(F)(F)F)cc1 (centres undefined),–
> 20000 nM,> 399 µL/min/mg,O=C(N1CCOCC1)N1CCc2sccc2C1c1ccc(C(F)(F)F)cc1 (centres undefined),–
–,–,O=C(Nc1ccc(F)cc1)N1CCc2ccccc2[C@@H]1c1ccc(C(F)(F)F)cc1,Vd [4]: 15.8 L/kg; AUC(0-inf) [6]: 347 ng·h/mL; inhibition [12]: inactive; Cp [13]: 521 ng/mL
260 nM,36 µL/min/mg,Cn1cnc2c1CCN(C(=O)Nc1ccc(F)cc1)C2c1ccc(C(F)(F)F)cc1 (centres undefined),–
1430 nM,23 µL/min/mg,O=C(Nc1ccc(F)cc1)N1CCc2nc[nH]c2C1c1ccc(C(F)(F)F)cc1 (centres undefined),–
302 nM,40 µL/min/mg,O=C(Nc1ccc(F)cc1)N1CCc2cc(F)ccc2C1c1ccc(C(F)(F)F)cc1 (centres undefined),–
1690 nM,> 399 µL/min/mg,O=C(Nc1ccccc1)N1CCc2sccc2C1c1ccccc1 (centres undefined),–
> 20000 nM,248 µL/min/mg,O=C(c1ccc(F)cc1)N1CCc2sccc2C1c1ccc(C(F)(F)F)cc1 (centres undefined),–
100 nM,48 µL/min/mg,O=C(Nc1ccc(F)cc1)N1CCc2c(F)cccc2C1c1ccc(C(F)(F)F)cc1 (centres undefined),–
> 20000 nM,> 399 µL/min/mg,O=C(c1cccc(F)c1)N1CCc2sccc2C1c1ccc(C(F)(F)F)cc1 (centres undefined),–
230 nM,164 µL/min/mg,O=C(Nc1ccc(F)cc1)N1CCc2ccoc2C1c1ccc(C(F)(F)F)cc1 (centres undefined),–
> 20000 nM,> 399 µL/min/mg,FC(F)(F)c1ccc(C2c3ccsc3CCN2Cc2ccccc2)cc1 (centres undefined),–
2320 nM,203 µL/min/mg,COc1ccc(NC(=O)N2CCc3sccc3C2c2ccc(C(F)(F)F)cc2)cc1 (centres undefined),–
240 nM,> 399 µL/min/mg,O=C(Nc1ccccc1)N1CCc2sccc2C1c1ccccc1C(F)(F)F (centres undefined),–
